From ChEMBL document CHEMBL4613280, “Development of Pyrazolo[3,4-d]pyrimidine Kinase Inhibitors as Potential Clinical Candidates for Glioblastoma Multiforme” (ACS Med Chem Lett, 2020) come the findings set out here.

Calls of active or inactive are those of the source. The calls are words filed in the database; no cut-off is given here.

Assay [1] can be described thus: Cytotoxicity against human GCE28 cells derived from central tumor core of GBM patient assessed as reduction in cell viability measured after 48 hrs by Prestoblue assay. In kind it is functional, cell-based. In short, it runs like this:
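Compounds diluted in DMEM containing 10% FBS and applied for 48 h. Viability read by PrestoBlue. IC50 calculated from three independent experiments, mean ± SE. Two-way ANOVA with Dunnett's multiple comparisons test.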

Assay [2] is filed under the species Homo sapiens. Nature of the assay: Induction of apoptosis in human GIN8 cells assessed as increase in caspase 3/7 activation at 12.5 uM measured after 48 hrs by CellEvent caspase 3/7 probe based fluorescence analysis. In kind it is functional, cell-based. An outline of the steps: (§1)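 Cells exposed 48 h to compounds diluted in 10% FBS DMEM. Activated caspase-3/7 detected with the CellEvent probe. Staurosporine 10.0 μM served as reference inducer. Mean ± SEM (n = 3). Two-way ANOVA with Dunnett's test.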

The species named for assay [3] is Homo sapiens. Nature of the assay: Induction of apoptosis in human GCE28 cells assessed as increase in caspase 3/7 activation at 12.5 uM measured after 48 hrs by CellEvent caspase 3/7 probe based fluorescence analysis. In kind it is functional, cell-based. An outline of the steps: as §1
Assay [4] is filed under the species Homo sapiens. Description: Induction of apoptotic death in human GCE28 cells assessed as presence of apoptotic bodies at 12.5 uM measured after 48 hrs by Hoechst 33342/propidium iodide staining based fluorescence microscopy analysis. In kind it is functional, cell-based. In short, it runs like this:
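Cells dosed 48 h with 12.5 μM inhibitor, with 70% ethanol or DMEM (negative) as controls. Nuclei then double-stained with Hoechst 33342 and propidium iodide and examined by fluorescence microscopy.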

A short description of assay [5]: Additive cytotoxicity against human GIN8 cells assessed as combination index measured after 48 hrs in presence of 2-[[4-(2-phenylethylamino)-1-[styryl]pyrazolo[3,4-d]pyrimidin-6-yl]amino]ethanol by Chou-Talalay assay. In kind it is functional. An outline of the steps:
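Each drug pair dosed at a 1:1 molar ratio on the GBM lines and incubated 48 h. CI computed from three independent IC50 experiments (n = 3), reported as mean ± SD.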

For assay [6], the species on record is Homo sapiens. Nature of the assay: Cytotoxicity against human GIN8 cells assessed as reduction in cell viability at 5 ug/ml measured after 48 hrs using compound dissolved in DMSO by Prestoblue assay. In kind it is functional, cell-based. An outline of the steps: (§2)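 Inhibitor either dissolved in DMSO, inkjet-printed into polymer, or suspended in PBS, then diluted in DMEM. Polymer-alone and untreated controls included. Viability read by PrestoBlue after 48 h, mean ± SD.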

For assay [7], the species on record is Homo sapiens. Description: Cytotoxicity against human GIN28 cells assessed as reduction in cell viability at 5 ug/ml measured after 48 hrs using Pluronic-F68-formulated compound by Prestoblue assay. It counts as functional, cell-based. In short, it runs like this:
as §2

The species named for assay [8] is Homo sapiens. Description: Cytotoxicity against human GIN28 cells assessed as reduction in cell viability at 5 ug/ml measured after 48 hrs using Tween 80-formulated compound by Prestoblue assay. In kind it is functional, cell-based. In short, it runs like this: as §2
For assay [9], the species on record is Homo sapiens. Nature of the assay: Cytotoxicity against human GCE28 cells assessed as reduction in cell viability at 5 ug/ml measured after 48 hrs using Tween 80-formulated compound by Prestoblue assay. In kind it is functional, cell-based. In short, it runs like this:
as §2

For assay [10], the species on record is Homo sapiens. Nature of the assay: Cytotoxicity against human GIN8 cells assessed as reduction in cell viability at 5 ug/ml measured after 48 hrs using PVPVA-formulated compound by Prestoblue assay. It counts as functional, cell-based. An outline of the steps:
as §2

The species entered for assay [11] is Homo sapiens. Description: Cytotoxicity against human GIN28 cells assessed as reduction in cell viability at 5 ug/ml measured after 48 hrs using PVPVA-formulated compound by Prestoblue assay. It counts as functional, cell-based. In short, it runs like this: as §2
For assay [12], the species on record is Homo sapiens. Nature of the assay: Cytotoxicity against human GCE28 cells assessed as reduction in cell viability at 5 ug/ml measured after 48 hrs using PVPVA-formulated compound by Prestoblue assay. In kind it is functional, cell-based. An outline of the steps: as §2

Regarding `ClC(Cn1ncc2c(Nc3cccc(Br)c3)nc(SCCN3CCOCC3)nc21)c1ccccc1` (configuration not stated), the IC50 in assay [1] stood at 7.2 µM. Further, the outcome in the assay listed under Homo sapiens [2], in the assay filed under Homo sapiens [3], in the assay listed under Homo sapiens [4], in the assay filed under Homo sapiens [6], in the assay filed under Homo sapiens [7] and in the assay listed under Homo sapiens [8] was Active. The outcome in the assay filed under Homo sapiens [9], in the assay filed under Homo sapiens [10], in the assay filed under Homo sapiens [11] and in the assay listed under Homo sapiens [12] was Active. Also, in assay [5], the CI turned out to be 0.99.
